Consider four compounds from ChEMBL document CHEMBL1156215, “Homoisoflavonoid derivatives from the roots of Ophiopogon japonicus and their in vitro anti-inflammation activity” (Bioorg Med Chem Lett, 2010).

Data set [1] in a line: Cytotoxicity against human BEAS2B cells at 25 uM after 48 hrs by MTT assay. The conditions noted are these: beas-2b. In kind it is cell-based. An outline of the steps: (§1)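 BEAS-2B viability by MTT after 48 h exposure to compound, with or without IL-4.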
Data set [2] can be described thus: Antiinflammatory activity in human BEAS2B cells assessed as inhibition of IL4-induced eotaxin production at 25 uM after 48 hrs by ELISA treated 2 hrs before IL4 challenge. It counts as functional, BEAS-2B. An outline of the steps: (§2)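 BEAS-2B cells in RPMI-1640 with 10% FBS at 37 °C, 5% CO2, plated at 5 × 10^5/mL, switched to serum-free RPMI at 80% confluence. Pretreated 2 h with compound (1.0–25.0 μM), then IL-4 (20 ng/mL) alone. Supernatant eotaxin measured by sandwich ELISA after 48 h. Values are the mean of three experiments.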

The nature of data set [3]: Cytotoxicity against human BEAS2B cells at 25 uM after 48 hrs by MTT assay in the presence of IL4. It counts as cell-based. The conditions noted are these: beas-2b. An outline of the steps: as §1
(In general: Formazan colour is commonly taken as a measure of viable cells.)

Data set [4] deals with BEAS-2B. The data set is described as follows: Antiinflammatory activity in human BEAS2B cells assessed as inhibition of IL4-induced eotaxin production after 48 hrs by ELISA treated 2 hrs before IL4 challenge. It counts as functional, cell-based. The gist of the method: as §2
Data set [5] relates to BEAS-2B. The data set is described as follows: Antiinflammatory activity in human BEAS2B cells assessed as inhibition of IL4 and TNF-alpha-induced eotaxin production after 48 hrs by ELISA treated 2 hrs before IL4 challenge. It counts as functional, cell-based. Background: An ELISA detects its analyte on a solid surface through an enzyme-linked reagent.
Data set [6] in a line: Antiinflammatory activity in human BEAS2B cells assessed as reduction in IL4 and TNF-alpha-induced eotaxin production at 25 uM after 48 hrs by ELISA treated 2 hrs before IL4 challenge (RVb=456.2 pg/ml).

With `COc1ccc(C[C@@H]2COc3c(OC)c(O)c(C)c(O)c3C2=O)c(O)c1O` [OPHIOPOGONANONE G], the Activity result was “Non-toxic” in data set [1], 30.8 pg/mL in data set [2], “Non-toxic” in data set [3] and “Dose-dependent effect” in the data set with BEAS-2B [4].
Regarding `Cc1c(O)c2c(c(C=O)c1O[C@@H]1O[C@H](CO)[C@@H](O)[C@H](O)[C@H]1O)OC[C@@H](Cc1ccc3c(c1)OCO3)C2=O` [OPHIOPOGOSIDE A], the Activity entry in data set [1] was “Non-toxic”; in data set [2], 28.5 pg/mL; in data set [3], “Non-toxic”; in the data set with BEAS-2B [4], “Dose-dependent effect”; with BEAS-2B [5], “Dose-dependent effect”.
In the case of `COc1c(C)c(O[C@@H]2O[C@H](CO)[C@@H](O)[C@H](O)[C@H]2O)c(C=O)c2c1C(=O)[C@H](Cc1ccc3c(c1)OCO3)CO2` [OPHIOPOGOSIDE B], the Activity result in data set [1] is “Non-toxic”; in data set [2], 25.5 pg/mL; in data set [3], “Non-toxic”; in the data set on BEAS-2B [4] it was “Dose-dependent effect”.
As for `COc1ccc2ccc(=O)oc2c1CC=C(C)C` [OSTHOLE], in data set [6], the Activity is 80.5 pg/mL.
